{"data": "Assay results from different studies", "PTPN12": "Tyrosine-protein phosphatase non-receptor type 12 (PTPN12, Homo sapiens, UniProt Q05209)", "Dual specificity calcium/calmodulin-dependent 3',5'-cyclic nucleotide phosphodiesterase 1B": "Dual specificity calcium/calmodulin-dependent 3',5'-cyclic nucleotide phosphodiesterase 1B (Homo sapiens, UniProt Q01064)", "SLC6A2": "Sodium-dependent noradrenaline transporter (SLC6A2, Homo sapiens, UniProt P23975)", "Fructose-1,6-bisphosphatase 1 G27P": "Fructose-1,6-bisphosphatase 1 (Mus musculus, UniProt Q9QXD6, G27P)", "GRM3": "Metabotropic glutamate receptor 3 (GRM3, Homo sapiens, UniProt Q14832)", "Aldo-keto reductase family 1 member A1": "Aldo-keto reductase family 1 member A1 (Rattus norvegicus, UniProt P51635)", "NPSR1": "Neuropeptide S receptor (NPSR1, Homo sapiens, UniProt Q6W5P4)", "TPR": "Trypanothione reductase (TPR, Trypanosoma cruzi, UniProt P28593)", "FGR": "Tyrosine-protein kinase Fgr (FGR, Homo sapiens, UniProt P09769)", "note": "Each line is one published result; the experiments were not run side by side."}
{"SMILES": "Cc1ccc(C(=O)Nc2ccc(S(=O)(=O)O)c3cc(S(=O)(=O)O)cc(S(=O)(=O)O)c23)cc1NC(=O)c1cccc(NC(=O)Nc2cccc(C(=O)Nc3cc(C(=O)Nc4ccc(S(=O)(=O)O)c5cc(S(=O)(=O)O)cc(S(=O)(=O)O)c45)ccc3C)c2)c1", "target": "PTPN12", "effect on": "enzyme activity", "action": "inhibitor", "IC50": "11 µM"}
{"SMILES": "O=C1NC(=O)/C(=C/c2ccc(OCCNc3nc4c(cnn4C4CCCC4)c(=O)[nH]3)c(F)c2)S1", "target": "Dual specificity calcium/calmodulin-dependent 3',5'-cyclic nucleotide phosphodiesterase 1B", "effect on": "enzyme activity", "action": "inhibitor", "IC50": "0.0065 µM"}
{"SMILES": "c1ccc(CCC2CCN(CCCCn3nnnc3C(c3ccccc3)c3ccccc3)CC2)cc1", "target": "SLC6A2", "effect on": "transporter uptake", "action": "inhibitor", "IC50": "0.274 µM"}
{"SMILES": "O=P(O)(O)OC[C@H]1O[C@@](CO)(OP(=O)(O)O)[C@@H](O)[C@@H]1O", "target": "Fructose-1,6-bisphosphatase 1 G27P", "effect on": "enzyme activity", "action": "inhibitor", "IC50": "1.52 µM"}
{"SMILES": "CN1CCN(c2ccc(Nc3ncc4cc(C#N)c(=O)n(C5CCCC5)c4n3)cc2)CC1", "target": "Fibroblast growth factor receptor 4 (FGFR4, Homo sapiens, UniProt P22455)", "effect on": "enzyme activity", "action": "inhibitor", "IC50": "1.53 µM"}
{"SMILES": "Fc1ccc(C(c2ccc(F)cc2)c2nnnn2CCCCN2CCN(Cc3ccccc3)CC2)cc1", "target": "SLC6A2", "effect on": "transporter uptake", "action": "inhibitor", "IC50": "0.16 µM"}
{"SMILES": "COc1ccc(-c2cc(C(N)=O)ncc2OCc2ccc(F)nc2)c(F)c1", "target": "GRM3", "effect on": "ion flux", "action": "antagonist", "IC50": "> 10 µM"}
{"SMILES": "COc1ccc(/C=C2\\SC(=Nc3nc4ccc(OC)cc4s3)NC2=O)cc1", "target": "Aldo-keto reductase family 1 member A1", "effect on": "enzyme activity", "action": "inhibitor", "method": "absorbance", "pH": "pH 7.2", "IC50": "4.21 µM"}
{"SMILES": "COc1cccc(C2c3c(ncn(-c4ccccc4Cl)c3=N)Oc3ccc4ccccc4c32)c1 (stereo not drawn)", "target": "NPSR1", "effect on": "cAMP", "action": "antagonist", "method": "TR-FRET", "IC50": "12.2 µM"}
{"SMILES": "OC(c1ccccc1)c1ccccc1", "target": "TPR", "effect on": "enzyme activity", "action": "inhibitor", "method": "absorbance", "IC50": "> 100 µM"}
{"SMILES": "Cc1cnc(-c2ccc(-c3ccc(NC(=O)Nc4c(F)cc(F)cc4F)cc3F)c3c2C(=O)NC3)[nH]1", "target": "FGR", "effect on": "enzyme activity", "action": "inhibitor", "IC50": "0.01 µM"}
{"SMILES": "COc1ccc(-c2cc(C(N)=O)ncc2OCc2ccn(C)n2)c(F)c1", "target": "GRM3", "effect on": "ion flux", "action": "antagonist", "IC50": "> 10 µM"}
{"SMILES": "OC[C@@H]1[C@@H](O)[C@H](O)[C@@H](O)[C@@H]2O[C@H]12", "target": "bglA (Thermotoga maritima, UniProt Q08638)", "effect on": "enzyme activity", "action": "inhibitor", "pH": "pH 6.8", "notes": "with preincubation", "IC50": "0.37 µM"}
{"SMILES": "CCN(CC)CCOc1ccc2c(c1)C(=O)c1cc(OCCN(CC)CC)ccc1-2", "target": "Cholinesterase (BCHE, Homo sapiens, UniProt P06276)", "effect on": "enzyme activity", "action": "inhibitor", "IC50": "> 50 µM"}
{"SMILES": "Nc1nccc2cc(CNC(=O)c3cnn(Cc4ccc(Cn5ccccc5=O)cc4)c3)ccc12", "target": "Plasma kallikrein (KLKB1, Homo sapiens, UniProt P03952)", "effect on": "enzyme activity", "action": "inhibitor", "notes": "with preincubation", "IC50": "0.00059 µM"}
{"SMILES": "COc1cccc(C2c3c(ncn(-c4ccc(NC(C)=O)cc4)c3=N)Oc3ccc4ccccc4c32)c1 (stereo not drawn)", "target": "NPSR1", "effect on": "cAMP", "action": "antagonist", "method": "TR-FRET", "IC50": "19.4 µM"}
{"SMILES": "O=C(O)c1cc(O)c2c(c1)[C@H]([C@H]1c3cc(C(=O)O)cc(O)c3C(=O)c3c(O[C@@H]4O[C@H](CO)[C@@H](O)[C@H](O)[C@H]4O)cccc31)c1cccc(O[C@@H]3O[C@H](CO)[C@@H](O)[C@H](O)[C@H]3O)c1C2=O", "target": "PTPN12", "effect on": "enzyme activity", "action": "inhibitor", "IC50": "0.2 µM"}
{"SMILES": "OC1c2ccccc2CCc2ccccc21", "target": "TPR", "effect on": "enzyme activity", "action": "inhibitor", "method": "absorbance", "IC50": "> 100 µM"}
{"SMILES": "COc1cccc(C2c3c(ncn(-c4cccc(Cl)c4)c3=N)Oc3ccc4ccccc4c32)c1 (stereo not drawn)", "target": "NPSR1", "effect on": "cAMP", "action": "antagonist", "method": "TR-FRET", "IC50": "15.4 µM"}
{"SMILES": "O=S(=O)(Nc1nc2cc(Cl)ccc2o1)c1cc(Cl)ccc1Cl", "target": "Fructose-1,6-bisphosphatase 1 G27P", "effect on": "enzyme activity", "action": "inhibitor", "IC50": "> 100 µM"}
{"SMILES": "COc1ccc2c(Oc3ccc4c(C(=O)Nc5ccccc5N)cccc4c3)ccnc2c1", "target": "FGR", "effect on": "enzyme activity", "action": "inhibitor", "IC50": "> 0.5 µM"}
{"SMILES": "COc1cccc(C2c3c(ncn(-c4cccc(C#N)c4)c3=N)Oc3ccc4ccccc4c32)c1 (stereo not drawn)", "target": "NPSR1", "effect on": "calcium signal", "action": "antagonist", "IC50": "4.38 µM"}
{"SMILES": "N=c1n(CCN2CCCCC2)c2ccccc2n1CC(O)COc1ccc(Cl)cc1Cl (stereo not drawn)", "target": "TPR", "effect on": "enzyme activity", "action": "inhibitor", "IC50": "≤ 10 µM"}
{"SMILES": "CSc1ccc(/C=C2/C(C)=C(CC(=O)O)c3cc(F)ccc32)cc1", "target": "Dual specificity calcium/calmodulin-dependent 3',5'-cyclic nucleotide phosphodiesterase 1B", "effect on": "enzyme activity", "action": "inhibitor", "IC50": "> 100 µM"}
{"SMILES": "COc1cccc(C2c3c(ncn(-c4ccc(C#N)cc4)c3=N)Oc3ccc4ccccc4c32)c1 (stereo not drawn)", "target": "NPSR1", "effect on": "cAMP", "action": "antagonist", "method": "TR-FRET", "IC50": "5.52 µM"}
{"SMILES": "Clc1ccc(C(c2ccccc2)c2nnnn2CCCCN2CCC(Cc3ccc(Cl)c(Cl)c3)CC2)cc1 (stereo not drawn)", "target": "SLC6A2", "effect on": "transporter uptake", "action": "inhibitor", "IC50": "0.78 µM"}
{"SMILES": "COc1ccc2nc(/N=C3/NC(=O)C(=Cc4ccc(Cl)cc4)S3)sc2c1", "target": "Aldo-keto reductase family 1 member A1", "effect on": "enzyme activity", "action": "inhibitor", "method": "absorbance", "pH": "pH 7.2", "IC50": "18.3 µM"}
{"SMILES": "Cc1nn2c(-c3c(C)nn(C)c3-c3ccc(C(F)(F)F)cc3)nc(CO)c2c(=O)[nH]1", "target": "Dual specificity calcium/calmodulin-dependent 3',5'-cyclic nucleotide phosphodiesterase 1B", "effect on": "enzyme activity", "action": "inhibitor", "IC50": "5.26 µM"}
{"SMILES": "CCN(CC)CCn1c(=N)n(CC(O)c2ccc(Cl)c(Cl)c2)c2ccccc21 (stereo not drawn)", "target": "TPR", "effect on": "enzyme activity", "action": "inhibitor", "IC50": "≤ 10 µM"}
{"SMILES": "Fc1ccc(C(c2ccc(F)cc2)c2nnnn2CCCCN2CCC(Cc3ccccc3)CC2)cc1", "target": "SLC6A2", "effect on": "transporter uptake", "action": "inhibitor", "IC50": "0.298 µM"}
{"SMILES": "COc1cccc(C2c3c(ncn(-c4ccccn4)c3=N)Oc3ccc4ccccc4c32)c1 (stereo not drawn)", "target": "NPSR1", "effect on": "calcium signal", "action": "antagonist", "IC50": "5.51 µM"}
{"SMILES": "CN(C)CCCN1c2ccccc2Sc2ccc(Cl)cc21", "target": "TPR", "effect on": "enzyme activity", "action": "inhibitor", "method": "absorbance", "IC50": "6.32 µM"}
{"SMILES": "COc1ccc(-c2cc(C(N)=O)ncc2OCc2ccc(OC)nc2)c(F)c1", "target": "GRM3", "effect on": "ion flux", "action": "antagonist", "IC50": "> 10 µM"}
{"SMILES": "N=c1n(CCOc2ccccc2)c2ccccc2n1CCN1CCCCC1", "target": "TPR", "effect on": "enzyme activity", "action": "inhibitor", "IC50": "≤ 10 µM"}
{"SMILES": "CN[C@H]1CC[C@@H](c2ccc(Cl)c(Cl)c2)c2ccccc21", "target": "PTPN12", "effect on": "enzyme activity", "action": "inhibitor", "method": "fluorescence", "IC50": "55 µM"}
{"SMILES": "COc1cccc(C2c3c(ncn(-c4ccncc4)c3=N)Oc3ccc4ccccc4c32)c1 (stereo not drawn)", "target": "NPSR1", "effect on": "calcium signal", "action": "antagonist", "IC50": "4.38 µM"}
{"SMILES": "O=C1c2ccccc2C(=O)c2c(O)c(O)cc(O)c21", "target": "PTPN12", "effect on": "enzyme activity", "action": "inhibitor", "method": "fluorescence", "IC50": "7 µM"}
{"SMILES": "N=c1c2c(ncn1Cc1ccccc1)Oc1ccc3ccccc3c1C2c1ccccc1 (stereo not drawn)", "target": "NPSR1", "effect on": "cAMP", "action": "antagonist", "method": "TR-FRET", "IC50": "3.07 µM"}
{"SMILES": "BrCCCc1ccccc1", "target": "TPR", "effect on": "enzyme activity", "action": "inhibitor", "method": "absorbance", "IC50": "> 100 µM"}
